Tests used:
[1] = species: Mus musculus; assay: Stimulation of prostanoid receptor-mediated cAMP accumulation in Charles River CD-1 mouse ovary at 25 ug/ml after 30 mins relative to control; type: tissue-based; conditions: Female gonad
How it was run: (§1)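 Mouse ovaries incubated 1 h at 37 °C with shaking to build an intracellular ATP-14C pool. Then 0.2 ml 0.05 M theophylline in 0.15 M NaCl and test compound in Me2SO were added, followed by 30 min at 37 °C. Stopped with 10% trichloroacetic acid and homogenized. cAMP-14C was isolated from the supernatant ending with paper chromatography. Result is fold increase, treated over untreated ovaries.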

[2] = species: Mus musculus; assay: Stimulation of prostanoid receptor-mediated cAMP accumulation in Charles River CD-1 mouse ovary at 100 ug/ml after 30 mins relative to control; type: tissue-based; conditions: Female gonad; how it was run: as §1
[3] = species: Mus musculus; assay: Stimulation of prostanoid receptor-mediated cAMP accumulation in Charles River CD-1 mouse ovary at 10 ug/ml after 30 mins relative to control; type: tissue-based; conditions: Female gonad; how it was run: as §1
[4] = species: Mus musculus; assay: Stimulation of prostanoid receptor-mediated cAMP accumulation in Charles River CD-1 mouse ovary at 0.05 ug/ml after 30 mins relative to control; type: tissue-based; conditions: Female gonad; how it was run: as §1
[5] = species: Mus musculus; assay: Stimulation of prostanoid receptor-mediated cAMP accumulation in Charles River CD-1 mouse ovary at 0.1 ug/ml after 30 mins relative to control; type: tissue-based; conditions: Female gonad; how it was run: as §1
[6] = species: Mus musculus; assay: Stimulation of prostanoid receptor-mediated cAMP accumulation in Charles River CD-1 mouse ovary at 1 ug/ml after 30 mins relative to control; type: tissue-based; conditions: Female gonad; how it was run: as §1
[7] = test system: Canis familiaris; assay: Increase in renal blood flow in anesthetized dog at 0.25 mg/kg/min infused into thoracic aorta (reference value: 188 ml/min); type: functional, Canis lupus familiaris

SMILES	fold change (FC) [1]	fold change (FC) [2]	fold change (FC) [3]	fold change (FC) [4]	fold change (FC) [5]	fold change (FC) [6]	Activity [7] [mL/min]
CCCCCC(O)/C=C/CN(CCCCCCC(=O)O)C(N)=O (stereo not drawn)	19	26	14	–	–	–	–
CCCCCC(C)(O)CCCN(CCCCCCC(=O)O)C(N)=O (stereo not drawn)	8	22	3	–	–	–	–
CCCCC[C@H](O)/C=C/[C@H]1[C@H](O)CC(=O)[C@@H]1CCCCCCC(=O)O	–	–	–	29	25	54	–
CCCCCC(O)CCCN(CCCCCCC(=O)O)C(N)=S (stereo not drawn)	16	26	4	–	–	–	–
CCCCC[C@H](O)CC[C@H]1CCC(=O)[C@@H]1CCCCCCC(=O)O	26	–	25	–	–	10	–
CCCCCC(O)CCCC(CCCCCCC(=O)O)C(C)=O (stereo not drawn)	14	23	11	–	–	2	–
CCCCCC(O)CCCN(CCCCCCC(=O)[O-])C(N)=O.[Na+] (stereo not drawn)	43	40	23	–	–	2	258
CCCCCC(O)CCCN(C#N)CCCCCCC(=O)O (stereo not drawn)	18	31	4	–	–	–	–

More lines, main results first:

fold change (FC) [1]	fold change (FC) [2]	fold change (FC) [3]	fold change (FC) [4]	fold change (FC) [5]	fold change (FC) [6]	SMILES	Activity [7] [mL/min]
1	1	–	–	–	–	CCCCCCCCC(c1ccccc1)N(CCCCCCC(=O)O)C(C)=O (stereo not drawn)	–
3	4	–	–	–	–	CCCCCCCCC(C)N(CCCCCCC(=O)O)C(C)=O (stereo not drawn)	–
16	25	15	–	–	–	CCCCCCCCCN(CCCCCCC(=O)O)C(N)=O	–
7	11	2	–	–	–	C=CC(=O)N(CCCCCCCCC)CCCCCCC(=O)O	–
17	17	10	–	–	–	CCCCCC(O)CCCN(CCCCCCC(=O)O)C(C)=O (stereo not drawn)	–
16	17	9	–	–	–	CCCCCCCCC(C)N(CCCCCCC(=O)O)C(N)=O (stereo not drawn)	–

Reference: ChEMBL document CHEMBL3272077, “11,12-Secoprostaglandins. 2. N-acyl-N-alkyl-7-aminoheptanoic acids” (1977)
